# Results taken from ChEMBL document CHEMBL1129929, “Analogues of methotrexate in rheumatoid arthritis. 1. Effects of 10-deazaaminopterin analogues on type II collagen-induced arthritis in mice” (J Med Chem, 1997).
# Columns and labels:
# [1] = Concentration required to inhibit the growth of chang liver cells; assay type: functional; conditions: Homo sapiens
# L1210 = assay: Concentration required to inhibit the growth of L1210 cells; assay type: functional, cell-based; conditions: Mus musculus
# Mus musculus [2] = assay: Incidence of disease(mouse type II collagen arthritis) was scored as the percentage of animals within each experimental group that exhibited joint or limb inflammation on day 30 at intraperitoneal of dose 2 mg/kg; assay type: functional
# How it was run: (§1)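 DBA/1 mice were immunized with bovine type II collagen (modified Courtenay method), with a collagen booster on day 21. Compounds were given ip starting 2 days before the first collagen challenge and every 2 days thereafter. Incidence was the percentage of animals per group with joint or limb inflammation, scored on days 23, 30, 37 and 44.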
# Mus musculus [3] = assay: Incidence of disease(mouse type II collagen arthritis) was scored as the percentage of animals within each experimental group that exhibited joint or limb inflammation on day 30 at intraperitoneal of dose 4 mg/kg; assay type: functional; how it was run: as §1
# Mus musculus [4] = assay: Incidence of disease(mouse type II collagen arthritis) was scored as the percentage of animals within each experimental group that exhibited joint or limb inflammation on day 30 at intraperitoneal of dose 8 mg/kg; assay type: functional; how it was run: as §1
# Mus musculus [5] = assay: Incidence of disease(mouse type II collagen arthritis) was scored as the percentage of animals within each experimental group that exhibited joint or limb inflammation on day 23 at intraperitoneal dose of 2 mg/kg; assay type: functional; how it was run: as §1
# Mus musculus [6] = assay: Incidence of disease(mouse type II collagen arthritis) was scored as the percentage of animals within each experimental group that exhibited joint or limb inflammation on day 23 at intraperitoneal dose of 4 mg/kg; assay type: functional; how it was run: as §1
# Mus musculus [7] = assay: Incidence of disease(mouse type II collagen arthritis) was scored as the percentage of animals within each experimental group that exhibited joint or limb inflammation on day 23 at intraperitoneal dose of 8 mg/kg; assay type: functional; how it was run: as §1
# Mus musculus [8] = assay: Tested for antiinflammatory activity on mouse type II collagen arthritis as Paw swelling* of all animals in each group on day 23 at intraperitoneal dose of 2 mg/kg; assay type: functional
# How it was run: (§2)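 DBA/1 mice immunized with bovine type II collagen (Courtenay method, modified), antigen booster at day 21. Compounds given ip from 2 days before the first collagen challenge, then every 2 days. Hind paw dimensions (mm) measured for both limbs of all animals, expressed as mean ± SD. Eight mice per dose; untreated controls pooled from four experiments (48 animals).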
# Mus musculus [9] = assay: Tested for antiinflammatory activity on mouse type II collagen arthritis as Paw swelling* of all animals in each group on day 37 at intraperitoneal dose of 8 mg/kg; assay type: functional; how it was run: as §2
# Mus musculus [10] = assay: Tested for antiinflammatory activity on mouse type II collagen arthritis as Paw swelling* of all animals in each group on day 44 at intraperitoneal dose of 2 mg/kg; assay type: functional; how it was run: as §2
# Mus musculus [11] = assay: Tested for antiinflammatory activity on mouse type II collagen arthritis as Paw swelling* of all animals in each group on day 44 at intraperitoneal dose of 4 mg/kg; assay type: functional; how it was run: as §2
# Mus musculus [12] = assay: Tested for antiinflammatory activity on mouse type II collagen arthritis as Paw swelling* of all animals in each group on day 23 at intraperitoneal dose of 8 mg/kg; assay type: functional; how it was run: as §2
# Mus musculus [13] = assay: Tested for antiinflammatory activity on mouse type II collagen arthritis as Paw swelling* of all animals in each group on day 23 at intraperitoneal dose of 4 mg/kg; assay type: functional; how it was run: as §2
# Mus musculus [14] = assay: Incidence of disease(mouse type II collagen arthritis) was scored as the percentage of animals within each experimental group that exhibited joint or limb inflammation on day 44 at intraperitoneal of dose 8 mg/kg; assay type: functional; how it was run: as §1
# Mus musculus [15] = assay: Incidence of disease(mouse type II collagen arthritis) was scored as the percentage of animals within each experimental group that exhibited joint or limb inflammation on day 37 at intraperitoneal of dose 2 mg/kg; assay type: functional; how it was run: as §1
# Mus musculus [16] = assay: Incidence of disease(mouse type II collagen arthritis) was scored as the percentage of animals within each experimental group that exhibited joint or limb inflammation on day 37 at intraperitoneal of dose 4 mg/kg; assay type: functional; how it was run: as §1
# Mus musculus [17] = assay: Incidence of disease(mouse type II collagen arthritis) was scored as the percentage of animals within each experimental group that exhibited joint or limb inflammation on day 37 at intraperitoneal of dose 8 mg/kg; assay type: functional; how it was run: as §1
# Mus musculus [18] = assay: Incidence of disease(mouse type II collagen arthritis) was scored as the percentage of animals within each experimental group that exhibited joint or limb inflammation on day 44 at intraperitoneal of dose 2 mg/kg; assay type: functional; how it was run: as §1
# Mus musculus [19] = assay: Incidence of disease(mouse type II collagen arthritis) was scored as the percentage of animals within each experimental group that exhibited joint or limb inflammation on day 44 at intraperitoneal of dose 4 mg/kg; assay type: functional; how it was run: as §1
# Mus musculus [20] = assay: Tested for antiinflammatory activity on mouse type II collagen arthritis as Paw swelling* of all animals in each group on day 30 at intraperitoneal dose of 2 mg/kg; assay type: functional; how it was run: as §2
# Mus musculus [21] = assay: Tested for antiinflammatory activity on mouse type II collagen arthritis as Paw swelling* of all animals in each group on day 30 at intraperitoneal dose of 4 mg/kg; assay type: functional; how it was run: as §2
# Mus musculus [22] = assay: Tested for antiinflammatory activity on mouse type II collagen arthritis as Paw swelling* of all animals in each group on day 30 at intraperitoneal dose of 8 mg/kg; assay type: functional; how it was run: as §2
# Mus musculus [23] = assay: Tested for antiinflammatory activity on mouse type II collagen arthritis as Paw swelling* of all animals in each group on day 37 at intraperitoneal dose of 2 mg/kg; assay type: functional; how it was run: as §2
# Mus musculus [24] = assay: Tested for antiinflammatory activity on mouse type II collagen arthritis as Paw swelling* of all animals in each group on day 37 at intraperitoneal dose of 4 mg/kg; assay type: functional; how it was run: as §2
# Mus musculus [25] = assay: Tested for antiinflammatory activity on mouse type II collagen arthritis as Paw swelling* of all animals in each group on day 44 at intraperitoneal dose of 8 mg/kg; assay type: functional; how it was run: as §2
# Mus musculus [26] = assay: Incidence of disease(mouse type II collagen arthritis) was scored as the percentage of animals within each experimental group that exhibited joint or limb inflammation on day 30 at intraperitoneal of dose 18 mg/kg; assay type: functional; how it was run: as §1
# Mus musculus [27] = assay: Incidence of disease(mouse type II collagen arthritis) was scored as the percentage of animals within each experimental group that exhibited joint or limb inflammation on day 37 at intraperitoneal of dose 12 mg/kg; assay type: functional; how it was run: as §1
# Mus musculus [28] = assay: Incidence of disease(mouse type II collagen arthritis) was scored as the percentage of animals within each experimental group that exhibited joint or limb inflammation on day 37 at intraperitoneal of dose 18 mg/kg; assay type: functional; how it was run: as §1
# Mus musculus [29] = assay: Incidence of disease(mouse type II collagen arthritis) was scored as the percentage of animals within each experimental group that exhibited joint or limb inflammation on day 23 at intraperitoneal dose of 18 mg/kg; assay type: functional; how it was run: as §1
# Mus musculus [30] = assay: Incidence of disease(mouse type II collagen arthritis) was scored as the percentage of animals within each experimental group that exhibited joint or limb inflammation on day 23 at intraperitoneal of dose 12 mg/kg; assay type: functional; how it was run: as §1
# Mus musculus [31] = assay: Incidence of disease(mouse type II collagen arthritis) was scored as the percentage of animals within each experimental group that exhibited joint or limb inflammation on day 30 at intraperitoneal of dose 12 mg/kg; assay type: functional; how it was run: as §1
# Mus musculus [32] = assay: Tested for antiinflammatory activity on mouse type II collagen arthritis as Paw swelling* of all animals in each group on day 44 at intraperitoneal dose of 12 mg/kg; assay type: functional; how it was run: as §2
# Mus musculus [33] = assay: Tested for antiinflammatory activity on mouse type II collagen arthritis as Paw swelling* of all animals in each group on day 44 at intraperitoneal dose of 18 mg/kg; assay type: functional; how it was run: as §2
# Mus musculus [34] = assay: Tested for antiinflammatory activity on mouse type II collagen arthritis as Paw swelling* of all animals in each group on day 30 at intraperitoneal dose of 12 mg/kg; assay type: functional; how it was run: as §2
# Mus musculus [35] = assay: Tested for antiinflammatory activity on mouse type II collagen arthritis as Paw swelling* of all animals in each group on day 23 at intraperitoneal dose of 12 mg/kg; assay type: functional; how it was run: as §2
# Mus musculus [36] = assay: Tested for antiinflammatory activity on mouse type II collagen arthritis as Paw swelling* of all animals in each group on day 23 at intraperitoneal dose of 18 mg/kg; assay type: functional; how it was run: as §2
# Mus musculus [37] = assay: Incidence of disease(mouse type II collagen arthritis) was scored as the percentage of animals within each experimental group that exhibited joint or limb inflammation on day 44 at intraperitoneal of dose 12 mg/kg; assay type: functional; how it was run: as §1
# Mus musculus [38] = assay: Incidence of disease(mouse type II collagen arthritis) was scored as the percentage of animals within each experimental group that exhibited joint or limb inflammation on day 44 at intraperitoneal of dose 18 mg/kg; assay type: functional; how it was run: as §1
# Mus musculus [39] = assay: Tested for antiinflammatory activity on mouse type II collagen arthritis as Paw swelling* of all animals in each group on day 37 at intraperitoneal dose of 12 mg/kg; assay type: functional; how it was run: as §2
# Mus musculus [40] = assay: Tested for antiinflammatory activity on mouse type II collagen arthritis as Paw swelling* of all animals in each group on day 37 at intraperitoneal dose of 18 mg/kg; assay type: functional; how it was run: as §2
# Mus musculus [41] = assay: Tested for antiinflammatory activity on mouse type II collagen arthritis as Paw swelling* of all animals in each group on day 30 at intraperitoneal dose of 18 mg/kg; assay type: functional; how it was run: as §2
structure (smiles),measurement,setting,value
Nc1nc(N)c2nc(CCc3ccc(C(=O)NC(CCC(=O)O)C(=O)O)cn3)cnc2n1 (centres undefined),IC50,[1],36 nM
same,IC50,L1210,88 nM
same,Animals,Mus musculus [2],50%
same,Animals,Mus musculus [3],57%
same,Animals,Mus musculus [4],38%
same,Animals,Mus musculus [5],0%
same,Animals,Mus musculus [6],0%
same,Animals,Mus musculus [7],0%
same,Paw swelling,Mus musculus [8],2.13 mm
same,Paw swelling,Mus musculus [9],2.2 mm
same,Paw swelling,Mus musculus [10],2.88 mm
same,Paw swelling,Mus musculus [11],2.68 mm
same,Paw swelling,Mus musculus [12],2.08 mm
same,Paw swelling,Mus musculus [13],2.08 mm
same,Animals,Mus musculus [14],50%
same,Animals,Mus musculus [15],63%
same,Animals,Mus musculus [16],71%
same,Animals,Mus musculus [17],25%
same,Animals,Mus musculus [18],88%
same,Animals,Mus musculus [19],100%
same,Paw swelling,Mus musculus [20],2.35 mm
same,Paw swelling,Mus musculus [21],2.24 mm
same,Paw swelling,Mus musculus [22],2.22 mm
same,Paw swelling,Mus musculus [23],2.67 mm
same,Paw swelling,Mus musculus [24],2.57 mm
same,Paw swelling,Mus musculus [25],2.33 mm
Nc1nc(N)c2nc(CCc3ccc(C(=O)NC(CCC(=O)O)C(=O)O)s3)cnc2n1 (centres undefined),IC50,[1],3.1 nM
same,IC50,L1210,8.1 nM
same,Animals,Mus musculus [26],0%
same,Animals,Mus musculus [27],50%
same,Animals,Mus musculus [28],38%
same,Animals,Mus musculus [29],0%
same,Animals,Mus musculus [30],0%
same,Animals,Mus musculus [31],0%
same,Paw swelling,Mus musculus [32],2.58 mm
same,Paw swelling,Mus musculus [33],2.38 mm
same,Paw swelling,Mus musculus [34],2.15 mm
same,Paw swelling,Mus musculus [35],2.15 mm
same,Paw swelling,Mus musculus [36],2.14 mm
same,Animals,Mus musculus [37],50%
same,Animals,Mus musculus [38],25%
same,Paw swelling,Mus musculus [39],2.28 mm
same,Paw swelling,Mus musculus [40],2.26 mm
same,Paw swelling,Mus musculus [41],2.16 mm
